Reference: ChEMBL document CHEMBL3085754, “Clicking 3'-azidothymidine into novel potent inhibitors of human immunodeficiency virus” (J Med Chem, 2013)
The source made the active and inactive calls. The calls are words filed in the database; no cut-off is given here.

Key:
[1] = target: Human immunodeficiency virus type 1 reverse transcriptase (Human immunodeficiency virus 1, UniProt Q72547); experiment: Inhibition of HIV1 reverse transcriptase-mediated [H3]TTP incorporation into poly(rA)-oligo(dT)16 DNA preincubated for 5 mins prior to primer/template and substrate addition by liquid scintillation spectrometric analysis
Procedure, shortened: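 10 nM wt HIV-1 RT preincubated 5 min with inhibitor in DMSO (1% final), then 40 nM poly(rA)-oligo(dT)16 and 10 μM [3H]TTP added. Buffer 50 mM Tris-HCl pH 8.0, 60 mM KCl, 10 mM MgCl2; 20 min at 37°C. Quenched with cold 10% TCA/20 mM pyrophosphate, glass-fibre filtered, washed with TCA and ethanol, incorporation counted by liquid scintillation.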

[2] = target: Human immunodeficiency virus type 1 reverse transcriptase (Human immunodeficiency virus 1) (UniProt Q72547); experiment: Binding affinity to HIV1 reverse transcriptase assessed as compound-terminated template/primer translocation from N-site to P-site of enzyme preincubated for 20 mins prior to TTP addition measured after 10 mins by gel electrophoretic analysis
Procedure, shortened: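 50 nM 32P-labelled primer/RNA template with 300 nM RT in 120 mM Na cacodylate pH 7.0, 20 mM NaCl, 6 mM MgCl2 and 100 μM AZT-TP or triphosphate analogue, 20 min at 37°C, for chain-terminator incorporation. Varying TTP then added for 10 min, followed by 500 μM Fe(NH4)2SO4 cleavage. Products resolved by denaturing gel electrophoresis.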

[3] = target: Human immunodeficiency virus type 1 reverse transcriptase (Human immunodeficiency virus 1) (UniProt Q72547); experiment: Induction of AZT-resistant HIV1 reverse transcriptase assessed as rate of ATP-mediated excision of chain-terminating nucleotides by phosphorimaging analysis
Procedure, shortened: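 5'-32P-labelled DNA primer annealed 1:1.5 to 40-nt RNA template, then chain-terminated with AZT-TP or the triphosphate analogue. AZT-resistant RT and terminated template/primer (2:1) in 50 mM Tris-HCl pH 8.0, 50 mM KCl. Started with 6 mM MgCl2 and 3 mM pyrophosphatase-pretreated ATP, 37°C. Stopped at timed points with formamide/EDTA dye and resolved by denaturing gel.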

[4] = test system: Human immunodeficiency virus 1; experiment: Antiviral activity against AZT-resistant Human immunodeficiency virus 1 expressing D67N/K70R/T215F/K219Q reverse transcriptase mutation; type: functional, organism-based
[5] = test system: Human immunodeficiency virus 1; experiment: Antiviral activity against wild type Human immunodeficiency virus 1 expressing p24 infected in human HeLa P4/R5 cells preincubated for 16 hrs prior to virus infection measured after 48 hrs by beta-galactosidase-based single replication cycle assay; type: functional, organism-based; conditions: for EC50: Human immunodeficiency virus 1, P4/R5
Procedure, shortened: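 P4R5 indicator cells express CD4, CXCR4, CCR5 and an HIV LTR-driven β-galactosidase reporter, and were kept in DMEM/10% FBS with puromycin. Cells were seeded at 5×10^3 per well and exposed to varying drug concentrations for 16 h. They were then inoculated with 25 ng HIV-1 p24 per well. Infection was quantified 48 h post-infection by fluorescence-based β-galactosidase detection.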

[6] = test system: Human immunodeficiency virus 1; experiment: Antiviral activity against NNRTI-resistant Human immunodeficiency virus 1; type: functional, organism-based
[7] = test system: Human immunodeficiency virus 1; experiment: Antiviral activity against Human immunodeficiency virus 1 3B infected in human CEM-SS cells assessed as inhibition of virus-induced cytopathic effect after 6 days by MTS assay; type: functional, organism-based; conditions: 144 h
[8] = (§1) Cytotoxicity against human CEM-SS cells assessed as cell viability after 6 days by MTS assay; type: cell-based; conditions: CEM-SS cells
[9] = Therapeutic index, ratio of CC50 for human CEM-SS cells to EC50 for Human immunodeficiency virus 1 3B; type: cell-based; conditions: read-out: Ratio CC50/EC50
[10] = test system: Human immunodeficiency virus 1; experiment: Ratio of EC50 for NNRTI-resistant Human immunodeficiency virus 1 to EC50 for wild type Human immunodeficiency virus 1 expressing p24; type: functional
[11] = test system: Human immunodeficiency virus 1; experiment: Ratio of EC50 for AZT-resistant Human immunodeficiency virus 1 to EC50 for wild type Human immunodeficiency virus 1 expressing p24; type: functional
[12] = test system: Human immunodeficiency virus 1; experiment: Antiviral activity against Human immunodeficiency virus 1 3B infected in human CEM-SS cells assessed as inhibition of virus-induced cytopathic effect at 10 uM after 6 days by MTS assay relative to control; type: functional; conditions: 144 h
CEM-SS [13] = experiment: as §1; type: cell-based; conditions: cem-ss, 144 h
CEM-SS [14] = experiment: Cytotoxicity against human CEM-SS cells assessed as cell viability at 10 uM after 6 days by MTS assay relative to control; type: cell-based; conditions: 144 h

With `Cc1cn([C@H]2C[C@H](n3nncc3-c3cccc4ccccc34)[C@@H](COP(=O)(O)OP(=O)(O)OP(=O)(O)O)O2)c(=O)[nH]c1=O` the IC50 [1] was 3.7 µM, the Activity [2] was “Active” and the Activity [3] was 0.0126 min⁻¹.
In the case of `Cc1cn([C@H]2C[C@H](N=[N+]=[N-])[C@@H](CO)O2)c(=O)[nH]c1=O` [ZIDOVUDINE], the EC50 [4] is reported as 7.9 µM, the EC50 [5] is reported as 140 nM and the Activity [2] is reported as “Active”. It also gave an EC50 [6] of 120 nM, an Activity [3] of 0.024 min⁻¹ and an EC50 [7] of 5.3 nM. It also gave a CC50 at 144 h [8] greater than 1000 nM.
With `Cc1cn([C@H]2C[C@H](n3nncc3-c3cccc4ccccc34)[C@@H](CO)O2)c(=O)[nH]c1=O` the EC50 [4] was 9.1 µM, the selectivity ratio [9] was 910 and the Activity [5] was “Dose-dependent effect”. For the same compound, the EC50 [5] was 1000 nM, the EC50 [6] was 600 nM and the “Ratio EC50” value [10] was 0.6. For the same compound, the “Ratio EC50” value [11] was 9, the inhibition at 10 µM [12] was 83% and the EC50 [7] was 67 nM. It also gave a CC50 (CEM-SS [13]) of 61 µM and an Activity (CEM-SS [14]) of 100%.
